Source: ChEMBL document CHEMBL4387757, “Synthesis and molecular modeling of novel non-sulfonylureas as hypoglycemic agents and selective ALR2 inhibitors” (Bioorg Med Chem, 2019)
pIC50: −log10 of the molar value. Blank lines part the entries; values can stand above or below the compound they belong to.

Assays:
[1] = tested on: Mus musculus; test: Antihyperglycemic activity in alloxan-induced diabetic BALB/c mouse model assessed as blood glucose level at 10 mg/kg measured after 6 hrs by glucometry analysis; format: functional
Outline: (§1)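 Diabetic BALB/c mice; blood sampled before dosing (0 h) and again at 2, 4, 6 and 8 h to measure blood glucose (mg/dl). Values are means ± SEM from three trials.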

[2] = tested on: Mus musculus; test: Antihyperglycemic activity in alloxan-induced diabetic BALB/c mouse model assessed as reduction in blood glucose level at 10 mg/kg measured after 8 hrs by glucometry analysis relative to control; format: functional
Outline: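 Diabetic BALB/c mice; blood glucose measured at 0 h and at 2, 4, 6 and 8 h. Percent inhibition of blood glucose was calculated at 8 h. Three trials.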

[3] = tested on: Mus musculus; test: Antihyperglycemic activity in alloxan-induced diabetic BALB/c mouse model assessed as blood glucose level at 10 mg/kg measured immediately by glucometry analysis; format: functional; outline: as §1
[4] = target: T1, Aldo-keto reductase family 1 member B1 (Homo sapiens, UniProt P15121); test: Inhibition of ALR2 (unknown origin) using sodium dl-glyceraldehyde as substrate preincubated for 10 mins followed by substrate addition by UV-spectrophotometry analysis
Outline: (§2)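 Enzyme activity followed by UV spectrophotometry as the decrease in NADPH absorbance at 340 nm. Valproic acid served as positive control for ALR1, sorbinil for ALR2.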

[5] = tested on: Mus musculus; test: Antihyperglycemic activity in alloxan-induced diabetic BALB/c mouse model assessed as blood glucose level at 10 mg/kg measured after 8 hrs by glucometry analysis; format: functional; outline: as §1
[6] = target: Aldo-keto reductase family 1 member A1 (Homo sapiens, UniProt P14550); test: Inhibition of ALR1 (unknown origin) using sodium d-glucoronate as substrate preincubated for 10 mins followed by substrate addition by UV-spectrophotometry analysis; outline: as §2
[7] = tested on: Mus musculus; test: Antihyperglycemic activity in alloxan-induced diabetic BALB/c mouse model assessed as blood glucose level at 10 mg/kg measured after 2 hrs by glucometry analysis; format: functional; outline: as §1
[8] = tested on: Mus musculus; test: Antihyperglycemic activity in alloxan-induced diabetic BALB/c mouse model assessed as blood glucose level at 10 mg/kg measured after 4 hrs by glucometry analysis; format: functional; outline: as §1
[9] = target: T1, Aldo-keto reductase family 1 member B1; test: Selectivity index, ratio of IC50 for ALR1 (unknown origin) to IC50 for ALR2 (unknown origin)

Sequence of Aldo-keto reductase family 1 member A1 (P14550 2-325 limits assumed): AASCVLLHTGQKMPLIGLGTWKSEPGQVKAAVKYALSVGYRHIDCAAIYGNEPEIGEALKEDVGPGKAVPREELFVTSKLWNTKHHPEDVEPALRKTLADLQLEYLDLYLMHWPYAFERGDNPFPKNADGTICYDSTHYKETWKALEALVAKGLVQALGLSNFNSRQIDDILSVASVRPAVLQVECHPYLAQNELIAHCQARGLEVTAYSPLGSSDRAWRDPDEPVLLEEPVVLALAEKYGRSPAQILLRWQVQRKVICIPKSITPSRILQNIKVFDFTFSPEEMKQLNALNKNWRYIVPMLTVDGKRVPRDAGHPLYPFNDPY

SMILES: O=C(CN1C(=O)NC2(C1=O)c1ccccc1-c1ccccc12)Nc1ccc(Cl)cc1
Activity [1]: 189 mg/dL | inhibition in vivo at 10 mg/kg [2]: 80.4% | Activity [3]: 460 mg/dL | pIC50 [4]: 5.99 | Activity [5]: 90 mg/dL | pIC50 [6]: 4.65 | Activity [7]: 350 mg/dL | Activity [8]: 234 mg/dL | Ratio IC50 [9]: 21.6

SMILES: O=C(CN1C(=O)NC2(C1=O)c1ccccc1-c1ccccc12)Nc1ccc(Cl)cc1Cl
Activity [1]: 168 mg/dL | inhibition in vivo at 10 mg/kg [2]: 84.3% | Activity [3]: 398 mg/dL | pIC50 [4]: 6.43 | Activity [5]: 63 mg/dL | pIC50 [6]: 4.45 | Activity [7]: 290 mg/dL | Activity [8]: 223 mg/dL | Ratio IC50 [9]: 96

SMILES: Cc1ccc(NC(=O)CN2C(=O)NC3(C2=O)c2ccccc2-c2ccccc23)cc1
Activity [1]: 211 mg/dL | inhibition in vivo at 10 mg/kg [2]: 53.4% | Activity [3]: 358 mg/dL | pIC50 [4]: 5.21 | Activity [5]: 167 mg/dL | pIC50 [6]: 4.96 | Activity [7]: 314 mg/dL | Activity [8]: 283 mg/dL | Ratio IC50 [9]: 1.76

SMILES: COc1ccc(NC(=O)CN2C(=O)NC3(C2=O)c2ccccc2-c2ccccc23)cc1
Activity [1]: 279 mg/dL | Activity [3]: 320 mg/dL | pIC50 [4]: 5.54 | Activity [5]: 370 mg/dL | pIC50 [6]: 4.62 | Activity [7]: 258 mg/dL | Activity [8]: 237 mg/dL | Ratio IC50 [9]: 8.45

SMILES: O=C(CN1C(=O)NC2(CCCCC2)C1=O)Nc1ccc(Cl)cc1Cl
Activity [1]: 217 mg/dL | inhibition in vivo at 10 mg/kg [2]: 68.5% | Activity [3]: 384 mg/dL | pIC50 [4]: 5.71 | Activity [5]: 121 mg/dL | pIC50 [6]: 4.48 | Activity [7]: 319 mg/dL | Activity [8]: 269 mg/dL | Ratio IC50 [9]: 16.9

SMILES: CCOc1cc(CC(=O)N[C@@H](CC(C)C)c2ccccc2N2CCCCC2)ccc1C(=O)O [REPAGLINIDE]
Activity [1]: 160 mg/dL | inhibition in vivo at 10 mg/kg [2]: 66.1% | Activity [3]: 392 mg/dL | Activity [5]: 94 mg/dL | Activity [7]: 313 mg/dL | Activity [8]: 259 mg/dL

SMILES: O=C(CN1C(=O)NC2(C1=O)c1ccccc1-c1ccccc12)Nc1ccc(Br)cc1
Activity [1]: 173 mg/dL | inhibition in vivo at 10 mg/kg [2]: 81.1% | Activity [3]: 452 mg/dL | pIC50 [4]: 6.03 | Activity [5]: 85 mg/dL | pIC50 [6]: 4.52 | Activity [7]: 331 mg/dL | Activity [8]: 218 mg/dL | Ratio IC50 [9]: 32.6

Second part, led by results:

pIC50 [4]: 5.95 | pIC50 [6]: 4.68 | Ratio IC50 [9]: 18.3
SMILES: O=C(CN1C(=O)NC2(CCCCC2)C1=O)Nc1ccc(Cl)cc1
Activity [1]: 170 mg/dL | inhibition in vivo at 10 mg/kg [2]: 79.2% | Activity [3]: 406 mg/dL | Activity [5]: 85 mg/dL | Activity [7]: 347 mg/dL | Activity [8]: 242 mg/dL

pIC50 [4]: 4.99 | pIC50 [6]: 5.19 | Ratio IC50 [9]: 0.63
SMILES: Cc1ccc(NC(=O)CN2C(=O)NC3(CCCCC3)C2=O)cc1
Activity [1]: 197 mg/dL | inhibition in vivo at 10 mg/kg [2]: 70.3% | Activity [3]: 387 mg/dL | Activity [5]: 115 mg/dL | Activity [7]: 305 mg/dL | Activity [8]: 268 mg/dL

pIC50 [4]: 6.14 | pIC50 [6]: 4.51 | Ratio IC50 [9]: 43.4
SMILES: O=C(CN1C(=O)NC2(CCCCC2)C1=O)Nc1ccc(Br)cc1
Activity [1]: 182 mg/dL | inhibition in vivo at 10 mg/kg [2]: 85.1% | Activity [3]: 459 mg/dL | Activity [5]: 69 mg/dL | Activity [7]: 386 mg/dL | Activity [8]: 276 mg/dL

pIC50 [4]: 5.56 | pIC50 [6]: 4.59 | Ratio IC50 [9]: 9.36
SMILES: COc1ccc(NC(=O)CN2C(=O)NC3(CCCCC3)C2=O)cc1
Activity [1]: 231 mg/dL | inhibition in vivo at 10 mg/kg [2]: 56.1% | Activity [3]: 370 mg/dL | Activity [5]: 163 mg/dL | Activity [7]: 322 mg/dL | Activity [8]: 299 mg/dL
